We go through 29 molecules from PubChem BioAssay.

Assay [1] is described as follows: nonspecific flux increase, KCNQ1-free cells – parental CHO cells, counter-screen for KCNQ1 potentiator project (AID 493006;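 active = duplicate-averaged activation above buffer control mean plus 5 SD of those controls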;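 as to activation: fluorescence ratio of max minus min over baseline after K+ and Tl+ depolarization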). Particulars: parental CHO-K1 cells, FluxOR thallium flux, at 10 µM; active compounds read high. In short, it runs like this: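 Material: untransfected host CHO-K1 cells with FluxOR thallium dye. Timing: overnight 37 °C plating, 90 min RT dye, 20 min compound. Detection: kinetic FluxOR fluorescence, 10 s baseline, 110 s after stimulus. Read-out basis: max-minus-min fluorescence over baseline, percent of buffer-to-R-L3 span. Replicates: duplicate wells per compound, percent values averaged.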

For assay [2], the target named is Potassium voltage-gated channel subfamily KQT member 1 (Homo sapiens) (UniProt P51787). Description: enhancement of KCNQ1 channel thallium flux – FluxOR thallium flux, CHO cells, duplicates, confirmation (AID 493007).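 As to outcome: cells depolarized by a potassium plus thallium sulfate stimulus after compound.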 Particulars: KCNQ1 cell line, FluxOR thallium flux fluorescence, at 10 µM; active compounds read high, % of reference activator effect, buffer zero. In short, it runs like this:
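Test system – KCNQ1-expressing CHO cell line · Incubation – FluxOR dye loading 90 min, compound exposure 20 min, room temperature · Detection – FluxOR Tl+ flux fluorescence, 10 s baseline plus 110 s recording · Controls – buffer-only wells as 0% and R-L3 activator as 100%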

Assay [3] has as its target Potassium voltage-gated channel subfamily KQT member 2 (Rattus norvegicus) (UniProt O88943). Put plainly: KCNQ2 thallium flux enhancement – KCNQ2-CHO-K1 cells, selectivity assay for KCNQ1 potentiator project (AID 493009;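 active = mean duplicate potentiation above the buffer control mean plus 5 SD of buffer wells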;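 also: assay conditions were tuned for KCNQ1 rather than KCNQ2 modulators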). Particulars: FluxOR thallium flux fluorescence, at 10 µM; active compounds read high, scaled: buffer 0, activator control 100.
Assay [4] has as its target Potassium voltage-gated channel subfamily KQT member 1 (Homo sapiens) (UniProt P51787). Description: KCNQ1 activators by electrophysiology – IonWorks patch clamp, KCNQ1-CHO cells, orthogonal assay for KCNQ1 potentiator project, confirmation (AID 493184;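 active = current rise at least 3 SD above the untreated control mean in each of two repeat wells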). Particulars: automated patch clamp current, at 10 µM; active compounds read high. Summed up: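 Read-out: Percent current increase versus pre-compound level | Assay system: CHO cells carrying KCNQ1 | Measured by: Automated perforated-patch electrophysiology | Medium: External bath solution at pH 7.4 | Dosing: One dose, 10 µM final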
On the technique in general: In patch-clamp work, channel activity is measured electrically.

SMILES strings stand for the structures. Active and inactive are the calls of the source.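 The calls were made as follows, unless noted: active = potentiation averaged over duplicate wells exceeding buffer-only control mean by more than 3 SD; inactive = the rest.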

Sequence of Potassium voltage-gated channel subfamily KQT member 1 (Homo sapiens) (P51787 whole entry, looked up): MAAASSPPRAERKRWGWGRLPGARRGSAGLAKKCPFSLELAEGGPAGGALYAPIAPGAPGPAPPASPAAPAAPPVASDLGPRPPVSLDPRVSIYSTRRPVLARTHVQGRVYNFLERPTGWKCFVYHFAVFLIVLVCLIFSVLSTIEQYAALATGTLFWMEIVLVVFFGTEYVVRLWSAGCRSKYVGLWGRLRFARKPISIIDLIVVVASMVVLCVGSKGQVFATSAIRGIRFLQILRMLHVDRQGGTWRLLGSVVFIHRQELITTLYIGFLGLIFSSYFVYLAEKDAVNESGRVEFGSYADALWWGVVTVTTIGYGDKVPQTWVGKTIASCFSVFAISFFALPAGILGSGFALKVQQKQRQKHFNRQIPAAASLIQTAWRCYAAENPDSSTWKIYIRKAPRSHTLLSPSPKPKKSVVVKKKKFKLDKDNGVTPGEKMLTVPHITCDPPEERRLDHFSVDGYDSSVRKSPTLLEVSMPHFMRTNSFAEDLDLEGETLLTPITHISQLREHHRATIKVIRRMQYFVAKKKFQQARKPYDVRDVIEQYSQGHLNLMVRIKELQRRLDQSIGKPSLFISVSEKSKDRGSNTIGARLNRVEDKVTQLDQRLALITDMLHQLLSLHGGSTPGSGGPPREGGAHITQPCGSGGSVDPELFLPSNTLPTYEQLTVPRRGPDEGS
Sequence of Potassium voltage-gated channel subfamily KQT member 2 (Rattus norvegicus) (O88943 whole entry, looked up): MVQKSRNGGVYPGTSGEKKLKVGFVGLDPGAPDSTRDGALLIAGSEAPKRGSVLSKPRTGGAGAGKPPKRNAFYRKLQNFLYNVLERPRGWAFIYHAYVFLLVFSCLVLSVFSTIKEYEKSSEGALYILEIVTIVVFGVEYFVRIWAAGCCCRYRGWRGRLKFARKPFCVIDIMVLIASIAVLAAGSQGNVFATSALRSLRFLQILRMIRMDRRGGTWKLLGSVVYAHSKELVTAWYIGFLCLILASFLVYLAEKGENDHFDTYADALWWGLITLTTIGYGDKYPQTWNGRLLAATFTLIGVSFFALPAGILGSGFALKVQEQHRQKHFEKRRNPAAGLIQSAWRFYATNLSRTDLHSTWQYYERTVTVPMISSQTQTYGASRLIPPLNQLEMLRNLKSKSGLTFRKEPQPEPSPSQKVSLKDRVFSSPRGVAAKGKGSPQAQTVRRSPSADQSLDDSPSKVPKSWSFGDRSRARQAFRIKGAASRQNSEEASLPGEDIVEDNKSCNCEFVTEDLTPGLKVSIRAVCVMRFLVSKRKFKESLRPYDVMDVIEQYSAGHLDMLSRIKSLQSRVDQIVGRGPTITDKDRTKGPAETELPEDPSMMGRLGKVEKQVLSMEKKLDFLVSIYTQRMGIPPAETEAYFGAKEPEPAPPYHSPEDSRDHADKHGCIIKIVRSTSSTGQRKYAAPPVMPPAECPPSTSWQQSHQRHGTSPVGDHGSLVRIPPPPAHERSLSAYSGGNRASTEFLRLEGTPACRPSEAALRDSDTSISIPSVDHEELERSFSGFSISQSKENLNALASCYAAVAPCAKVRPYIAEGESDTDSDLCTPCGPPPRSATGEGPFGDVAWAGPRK

Take `Oc1c(Br)cc(Br)cc1C=Nc1cccnc1`: the activation in assay [1] is 146% (active). In assay [2], the potentiation is 48% (active). Besides, the result in assay [3] and in assay [4] was inactive.

With `O=C(c1cc([N+](=O)[O-])cc([N+](=O)[O-])c1)N1CCCc2ccccc21`, the outcome in assay [1], in assay [2], in assay [3] and in assay [4] was inactive.

Turning to `CCOC(=O)c1cnc2c(C(=O)OC)cccc2c1NCCN1CCOCC1`, the outcome in assay [1], in assay [2], in assay [3] and in assay [4] was inactive.

In the case of `Cc1ccc(S(=O)(=O)N2CCCC(C(=O)Nc3ccc(C(=O)O)cc3)C2)cc1Cl` (stereo unspecified), the outcome in assay [1], in assay [2], in assay [3] and in assay [4] was inactive.

As for `CCCCN(CCCC)c1cn[nH]c(=O)c1Cl`, the outcome in assay [1], in assay [2], in assay [3] and in assay [4] was inactive.

In the case of `O=S(=O)(NC(=S)NC1CCCCC1)c1ccc(Cl)cc1`, in assay [1], the activation was 191% (active). Moreover, the potentiation in assay [2] is 56.5% (active); in assay [3], 199% (active). Moreover, in assay [4], the result was inactive.

Turning to `CN(C)c1oc(-c2ccc(OCc3ccc(Cl)cc3)cc2)nc1C#N`, the outcome in assay [1], in assay [2], in assay [3] and in assay [4] was inactive.

Regarding `N#Cc1ccc(-c2nc3ccc(Br)cc3c(=O)n2O)cc1`, in assay [1], the activation was 300% (active). Moreover, the potentiation in assay [2] is 120% (active); in assay [3], 354% (active). The result in assay [4] was inactive.

Regarding `C=CCn1c(O)c(N=NC(=S)Nc2cccc(C)c2)c2ccccc21`, the activation in assay [1] was 225% (active). In addition, the potentiation in assay [2] was 77% (active); in assay [3], 286% (active). For the same molecule, the result in assay [4] was inactive.

With `O=C1CN(S(=O)(=O)c2ccccc2)CC(=O)N1CCc1ccccc1`, the result in assay [1], in assay [2], in assay [3] and in assay [4] was inactive.

With `S=c1nc(-c2ccccc2)[nH]n1-c1ccccc1`, the activation in assay [1] was 504% (active). Also, the potentiation in assay [2] was 210% (active); in assay [3] it was 532% (active). Moreover, the outcome in assay [4] was inactive.

As for `O=C(O)c1ccc2c(c1)C(=O)N(c1ccc(Cl)cn1)C2=O`, the outcome in assay [1], in assay [2], in assay [3] and in assay [4] was inactive.

In the case of `CC(C)(C)NC(=O)C(=O)NNC(=O)c1cccc(F)c1`, in assay [1], the activation is 201% (active). The potentiation in assay [2] was 87.5% (active); in assay [3] it was 228% (active). The outcome in assay [4] was inactive.

On to `COc1ccc(CCNC(=O)CC(=O)N/N=C/c2ccc(Br)cc2)cc1OC`, for which the result in assay [1], in assay [2], in assay [3] and in assay [4] was inactive.

`Cc1c(CN(C)C)c2c(n1C)C(=O)c1ccc(Br)cc1-2`: in assay [1], the activation was 146% (active). In addition, the potentiation in assay [2] is 53% (active); in assay [3], 159% (active). In assay [4], the outcome was inactive.

Consider `CCSc1nnc(NS(=O)(=O)c2ccc(OC)cc2)s1`, for which the outcome in assay [1], in assay [2], in assay [3] and in assay [4] was inactive.

On to `Oc1ccc(N=Nc2ccc3c(c2)OCCO3)c2cccnc12`, for which the activation in assay [1] was 261% (active). Besides, the values for the potentiation in assay [2] and in assay [3] were 92.5% (active) and 384% (active), respectively. The outcome in assay [4] was inactive.

With `Cc1ccc(OCC(=O)NNC(=O)C(=O)NC(C)(C)C)cc1`, the activation in assay [1] was 170% (active). Further, the potentiation in assay [2] is 43% (active); in assay [3], 176% (active). The result in assay [4] was inactive.

`O=C(NC(=S)Nc1cccc(Cl)c1N1CCCCC1)c1ccco1`: the activation in assay [1] was 156% (active). Moreover, the potentiation in assay [2] is 148% (active); in assay [3], 178% (active). The result in assay [4] was inactive.

As for `CN(C)CCCN1c2ccccc2Sc2ccc(Cl)cc21`, the result in assay [1], in assay [2], in assay [3] and in assay [4] was inactive.

Turning to `O=C(CSc1nc2cc(Cl)ccc2s1)c1ccco1`, the outcome in assay [1], in assay [3] and in assay [4] was inactive. Moreover, in assay [2], the potentiation is 24% (active).

For the molecule `Nc1c(C(=O)Nc2ccc(F)cc2)nnn1-c1cccc(C(F)(F)F)c1`, the outcome in assay [1], in assay [2], in assay [3] and in assay [4] was inactive.

Consider `O=C(CSc1nnc(SCc2cccc3ccccc23)s1)c1ccc2c(c1)OCO2`, for which the activation in assay [1] is 163% (active). Also, the outcome in assay [2], in assay [3] and in assay [4] was inactive.

Consider `O=C(Nc1nnc(-c2ccc3c(c2)CCCC3)o1)c1ccccc1`, for which the activation in assay [1] was 266% (active). Moreover, the potentiation in assay [2] is 130% (active); in assay [3], 400% (active). Also, the outcome in assay [4] was inactive.

For the molecule `Cc1cc(N=Cc2cc(Br)ccc2O)no1`, in assay [1], the activation was 144% (active). Besides, the outcome in assay [2], in assay [3] and in assay [4] was inactive.

Turning to `CCCCn1c(N)c(N(CC)C(=O)CSCc2c(C)noc2C)c(=O)[nH]c1=O`, the result in assay [1], in assay [2], in assay [3] and in assay [4] was inactive.

As to `CN=C1c2cc3cc(OC)ccc3n2CCN1Cc1ccccc1`, the result in assay [1], in assay [2], in assay [3] and in assay [4] was inactive.

Regarding `Cc1cc(C)n(-c2nc3ccccc3nc2N2CCN(C(=O)c3ccc(Cl)cc3)CC2)n1`, the outcome in assay [1], in assay [2], in assay [3] and in assay [4] was inactive.

In the case of `CCCCN(CCCC)C(=S)NC(=O)C(C)(C)C`, the outcome in assay [1], in assay [2], in assay [3] and in assay [4] was inactive.
